From ChEMBL document CHEMBL1153232, “Synthesis and screening of a CaaL peptide library versus FTase reveals a surprising number of substrates” (Bioorg Med Chem Lett, 2010)
Active and inactive are the calls of the source. The calls are words filed in the database; no cut-off is given here. Peptide text beside a SMILES is read from it. * marks the point of attachment. Dansyl = CN(C)c1cccc2c(S(=O)(=O)*)cccc12

What was measured:
[1] = target: Protein farnesyltransferase subunit beta (Homo sapiens) (UniProt P49356); test: Activity at FTase assessed as formation of farnesylated peptide after 60 mins by HPLC
Protein farnesyltransferase subunit beta (Homo sapiens), sequence (P49356 whole entry): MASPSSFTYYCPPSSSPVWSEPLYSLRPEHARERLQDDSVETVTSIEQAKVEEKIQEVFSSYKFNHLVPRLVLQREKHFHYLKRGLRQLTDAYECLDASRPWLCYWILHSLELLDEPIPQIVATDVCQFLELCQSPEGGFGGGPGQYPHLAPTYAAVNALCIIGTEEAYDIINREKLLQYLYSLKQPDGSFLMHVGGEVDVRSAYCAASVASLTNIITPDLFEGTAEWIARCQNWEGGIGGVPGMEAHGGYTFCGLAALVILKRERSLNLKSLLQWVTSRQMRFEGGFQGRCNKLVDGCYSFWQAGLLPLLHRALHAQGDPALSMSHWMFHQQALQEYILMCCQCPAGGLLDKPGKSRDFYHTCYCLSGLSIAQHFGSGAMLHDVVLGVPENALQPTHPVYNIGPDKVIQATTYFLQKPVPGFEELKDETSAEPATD
Summary of the method: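 Peptide (3 μM) with 9 μM FPP and recombinant mammalian FTase (0.05 μM), incubated 60 min. HPLC scored conversion to farnesylated peptide: complete; nearly complete; 25% to 50%; less than 25%; no product.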

[2] = target: Protein farnesyltransferase subunit beta (Homo sapiens) (UniProt P49356); test: Ratio of kcat to km for FTase in presence of farnesyl diphosphate
Summary of the method: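 Steady-state kinetics at saturating FPP (10 μM), 0.2-10 μM dansyl peptide, 20-100 nM FTase (at least 5-fold below peptide). Buffer: 50 mM HEPPSO pH 7.8, 5 mM TCEP, 5 mM MgCl2, 25 °C. Peptide preincubated 20 min in buffer, then FTase and FPP added. Fluorescence (ex 340, em 520 nm) followed over time and converted to kcat/KM.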

[3] = target: Protein farnesyltransferase subunit beta (Homo sapiens) (UniProt P49356); test: Substrate activity for FTase assessed as increase in fluorescence by spectrofluorimetry in presence of farnesyl diphosphate relative to DnGCVLS; set-up: concentration or dose not given beside the values

| Activity [1] | Ratio [2] [mM⁻¹ s⁻¹] | Activity [3] [%] | Compound |
| --- | --- | --- | --- |
| Active | 8.1 | 9 | CSCC[C@H](NC(=O)[C@H](CC(C)C)NC(=O)[C@H](CS)NC(=O)CNS(=O)(=O)c1cccc2c(N(C)C)cccc12)C(=O)N[C@@H](CC(C)C)C(=O)O (Dansyl-GCLML-OH) |
| Active | 47 | 52 | CC[C@H](C)[C@H](NC(=O)[C@@H](NC(=O)[C@H](CS)NC(=O)CNS(=O)(=O)c1cccc2c(N(C)C)cccc12)C(C)C)C(=O)N[C@@H](CC(C)C)C(=O)O (Dansyl-GCVIL-OH) |
